Source: PubChem BioAssay AID463141 (The Scripps Research Institute Molecular Screening Center, 2010)
Several values for one entry are separate records, joined by “and”; a condition that tells them apart may be missing. Equal values may be shown once. In all, about 330,000 compounds went through this assay and about 350 (0.11%) were called active.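 The calls were made as follows: active = activation above the mean of all tested compounds plus 3 SD (cut at about 21% in these data); inactive = the rest.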 This excerpt belongs to a sample that is enriched for actives.

The compounds below were run against Caspase-3 (Homo sapiens) (UniProt P42574) (assay: procaspase-3 enzyme activation – biochemical, absorbance, PC-3 D3A mutant, single concentration, primary screen (AID 463141;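 also: 0% = DMSO alone and 100% = DMSO wells spiked with extra 5 µM PC-3 D3A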)). Details: recombinant procaspase-3 D3A, Ac-DEVD-pNA absorbance 405 nm; at 8.5 µM; hits give high values.
Sequence of Caspase-3 (Homo sapiens) (P42574 whole entry D9A/D28A/D175A): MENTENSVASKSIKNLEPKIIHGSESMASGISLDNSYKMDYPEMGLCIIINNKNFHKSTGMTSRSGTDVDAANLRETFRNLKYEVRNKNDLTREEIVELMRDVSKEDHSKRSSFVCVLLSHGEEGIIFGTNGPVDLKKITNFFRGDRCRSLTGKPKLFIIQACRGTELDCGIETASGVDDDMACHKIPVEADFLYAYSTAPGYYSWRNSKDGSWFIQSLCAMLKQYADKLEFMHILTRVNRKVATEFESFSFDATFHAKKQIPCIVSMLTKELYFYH
Procedure, shortened: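 Test system: Procaspase-3 D3A mutant, all three cleavage aspartates alanine | Dosing: Single dose, 8.5 µM nominal compound, 0.8% DMSO | Schedule: 1 h preincubation, 2 h reaction | Technique: 405 nm absorbance of p-nitroaniline, reads at 0 and 120 min | Repeats: One well per compound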
With O=C(COC(=O)c1cccc(Cl)c1)NC(=O)NCc1ccccc1 the activation was 7.09% (inactive). CC(=O)c1ccc(N=C2SCCCN2C(=O)C2CCCCC2)cc1 was tested, and the activation was 8.2% (inactive). CCC(=O)Nc1c(C)n[nH]c1C was tested, and the activation was -3.68% (inactive). For CSc1nsc(SC)c1NC(=O)OC1CCCCC1, the activation was -22.8% (inactive). For O=C(NCc1cccs1)C(=O)NCC1OCCCN1S(=O)(=O)c1ccc(F)cc1 (centres undefined), the activation was 1.51% (inactive). CCN(CC)c1ccc(NC(=O)CN2CCN(c3ccccn3)CC2)cc1 was tested, and the activation was -5.15% (inactive). COC(=O)c1nc2n(n1)C(c1ccc([N+](=O)[O-])cc1)C(C(=O)Nc1ccc(Cl)cc1)=C(C)N2 (centres undefined) was tested, and the activation was 3.68% (inactive). COc1ccc(CCNC(=O)COC(=O)c2ccc[nH]c2=O)cc1 was tested, and the activation was 23.9% (active). COc1ccc(OC)c(/C=N/NC(=O)c2ccc[n+](CC(=O)c3ccccc3)c2)c1 was tested, and the activation was -2.7% (inactive). In the case of COc1ccccc1N=C(C)C1=C(O)COC1=O, the activation is reported as -3.88% (inactive). CC(C)NC(=S)N1CCN(S(C)(=O)=O)CC1 was tested, and the activation was 9.6% (inactive). For CCCN(C(=O)c1nc2nccc(C)n2n1)c1c(N)n(Cc2ccccc2)c(=O)[nH]c1=O, the activation was 1.38% (inactive). CN1CC(=O)N=C1N was tested, and the activation was 6.53% (inactive) and -3.63% (inactive). COc1cc(C(=O)NC2CCN(Cc3ccccc3)CC2)cc(Cl)c1OC(C)C was tested, and the activation was 4.82% (inactive). In the case of Cc1ccc(NC2CCCN(C(=O)CCc3cn[nH]c3)C2)cc1C (centres undefined), the activation is reported as 8.07% (inactive). CCC(C)N1CC(=O)N2Cc3[nH]c4ccccc4c3C[C@H]2C1=O (some centres undefined) was tested, and the activation was 0.63% (inactive). CCN(CC)S(=O)(=O)c1ccc(Cl)c(C(=O)NC(C)C(c2cccs2)N2CCCC2)c1 (centres undefined) was tested, and the activation was 0.02% (inactive). For O=C(CCNS(=O)(=O)c1ccccc1C(F)(F)F)Nc1ccncc1, the activation was 1.72% (inactive). In the case of c1cnc(N2CCN(c3ccc4ccccc4n3)CC2)nc1, the activation is reported as 2.75% (inactive). In the case of N#CC1(NC(=O)COC(=O)CSc2ccc(F)cc2)CCCCC1, the activation is reported as -6.99% (inactive). With COCc1c(C(=O)N/N=C\c2cccnc2)nnn1-c1nonc1N the activation was 0.8% (inactive). In the case of COc1ccc2[nH]c3c(c2c1)CCN1C(=O)C(CC(=O)NCCc2ccccn2)C[C@H](C(=O)N2CCOCC2)[C@@]31C (some centres undefined), the activation is reported as 0.02% (inactive). For COc1cc(CN2CCN(Cc3ccc(C)cc3)CC2)c([N+](=O)[O-])cc1OC, the activation was 8.01% (inactive). Cc1cc(C)n(-c2nc(O)cc(=O)[nH]2)n1 was tested, and the activation was 13.4% (inactive). COc1ccc(CN2CCN(C(=O)CCC(=O)Nc3nnc(C(C)C)s3)CC2)cc1F was tested, and the activation was -6.44% (inactive). In the case of O=S(=O)(O)Oc1c[nH]c2ccccc12, the activation is reported as 4.41% (inactive). For CCN(c1ccc2c(c1)OCO2)S(=O)(=O)c1cc(Br)cc2c1N(C(=O)C1CC1)CC2, the activation was 5.06% (inactive). For COc1ccc(OC)c(Nc2nc3ccccc3n3cnnc23)c1, the activation was -2.95% (inactive). Cc1ccc(N(C(=O)C(F)(F)F)C(C(=O)NC2CCCCC2)c2ccncc2)cc1C (centres undefined) was tested, and the activation was -2.69% (inactive). For CCCn1c(C)cc(C(=O)COC(=O)c2c(C)nn(-c3ccccc3)c2C)c1C, the activation was 0.04% (inactive). For CCOc1ccccc1NC(=O)C1CCCN(S(=O)(=O)c2ccccc2)C1 (centres undefined), the activation was 2.37% (inactive). CN(C)C(=O)N=NC(=O)N(C)C was tested, and the activation was -12.2% (inactive). For COC(=O)[C@]1(S(=O)(=O)c2ccccc2)C[C@@H]2ON=C(c3ccc(OC)cc3)[C@@H]2C1, the activation was -6.69% (inactive). With COc1ccc(S(=O)(=O)N(CCCN2CCCC2=O)Cc2cc3c(C)ccc(C)c3[nH]c2=O)cc1 the activation was -7.13% (inactive). COc1ccccc1N1CCN(C(=O)c2ccc(NC3=NC4CS(=O)(=O)CC4S3)cc2)CC1 (centres undefined) was tested, and the activation was -12% (inactive). With COC(=O)CN1C(=O)[C@H]2[C@@H](C3CC3)N3C(=O)CN(Cc4ccc(-c5ccccc5)cc4)C(=O)[C@@]3(Cc3ccccc3)[C@H]2C1=O the activation was 15.8% (inactive). In the case of COc1ccc(NC(=S)N2N=CCC2c2ccccc2)cc1 (centres undefined), the activation is reported as 11.4% (inactive). In the case of CC(C)C(=O)N1CCN(c2nc(-c3ccccc3)c3c(c2C#N)CC(C)(C)OC3)CC1, the activation is reported as 5.16% (inactive). For COC(=O)c1cc(NC(=O)CN2CCC(C(N)=O)(N3CCCCC3)CC2)cc(C(=O)OC)c1, the activation was 12.7% (inactive). In the case of COc1cc(/C=C/C(=O)OCC(=O)Nc2cccc(Oc3ccccc3)c2)ccc1O, the activation is reported as -1.86% (inactive). With CN(C)/C=C(/C(=O)c1ccc(F)cc1)S(=O)(=O)c1ccc(F)cc1 the activation was 2.38% (inactive). For CCC(C)[C@H](NC(=O)N1CCn2c1nc1ccccc12)C(=O)NCc1ccc(OC)cc1 (some centres undefined), the activation was 9.75% (inactive). In the case of COC(=O)C(C(=O)Nc1cccc(Cl)c1C)C1CCCC1 (centres undefined), the activation is reported as 1.15% (inactive). For C[C@@H]1CN([C@H](C)CO)C(=O)c2cc(NC(=O)NC3CCCCC3)ccc2O[C@H]1CN(C)S(C)(=O)=O, the activation was -10.4% (inactive). For CCc1ccc2oc(-c3ccc(N)cc3)nc2c1, the activation was 5.03% (inactive). With CC(C)C[C@H](NC(=O)[C@@H]1O[C@H]1C(=O)O)C(=O)NCCCCN=C(N)N the activation was 2.62% (inactive). CCC(C)(C)NC(=O)c1cc([N+](=O)[O-])ccc1N1CCCCC1 was tested, and the activation was -7.67% (inactive). For O=C(CSCc1ccccc1Cl)NNC(=O)c1ccccc1, the activation was -5.37% (inactive). For COc1ccc(-c2onc3ccc(C(C)=O)cc23)cc1, the activation was 103% (active). For COC(=O)[C@@H]1C[C@@]2(O)[C@H](O)[C@H](O)[C@H](O)C[C@H]2N1Cc1ccc(C(C)(C)C)cc1, the activation was 1.49% (inactive). COc1ccc(C2CC(c3cccs3)=NN2c2ccc(F)cc2)cc1OC (centres undefined) was tested, and the activation was -19.4% (inactive). With CCn1c(SCC(=O)Nc2ccc(C)cc2)nc2nc3c(cc2c1=O)CCCC3 the activation was 3.79% (inactive). In the case of CC1CCN(C(=S)NC2CC3CCC2C3)CC1 (centres undefined), the activation is reported as -7.41% (inactive). CCCc1nc2c(C)cc(-c3nc4ccccc4n3C)cc2n1Cc1ccc(-c2ccccc2C(=O)O)cc1 was tested, and the activation was 5.04% (inactive). For COC(=O)Cc1c(C)c2ccc(OCC(=O)NCc3ccc4c(c3)OCO4)cc2oc1=O, the activation was 0.37% (inactive). In the case of O=C(NCC(=O)N(c1ccccc1)C(C(=O)NCC1CCCO1)c1ccccc1)c1cccs1 (centres undefined), the activation is reported as -3.61% (inactive). COc1ccc(/C=N/Nc2nc(-c3ccc(C)cc3)c(C#N)c(=O)[nH]2)cc1 was tested, and the activation was 8.75% (inactive). Cc1ccc(C(=O)CN2C(=O)NC3(CCc4ccccc43)C2=O)c(C)c1 (centres undefined) was tested, and the activation was 6% (inactive). With COc1ccccc1C1C(C#N)=C(N)Oc2c1c(-c1ccccc1)nn2-c1ccccc1 (centres undefined) the activation was 3.18% (inactive). Cn1nc([N+](=O)[O-])nc1Sc1ccc(C(C)(C)C)cc1 was tested, and the activation was -0.3% (inactive). With Cc1[nH]n(C(N)=S)c(=O)c1N=Nc1ccc(Cl)cc1Cl the activation was -2.96% (inactive). With COc1ccc(CCNC(=O)COC(=O)c2cc(=O)c3ccccc3o2)cc1 the activation was -1.38% (inactive). COc1ccccc1N=Cc1c(O)c2ccccc2oc1=O was tested, and the activation was 26.5% (active). In the case of COc1ccc(CSc2nc(N3CCOCC3)c3c(c2C#N)CC(C)(C)OC3)cc1, the activation is reported as -2.72% (inactive). Cc1cccc(C)c1N1C(=O)CN(Cc2ccccc2)C1=S was tested, and the activation was -3% (inactive). With Oc1ccccc1C1=NN(c2ccccc2)C(c2ccccc2)C1 (centres undefined) the activation was 32.8% (active). Cc1nn(C)cc1CNC(=O)Nc1ccc(Cl)cc1 was tested, and the activation was 31.2% (active). For CCCc1cc(=O)[nH]c(SCC(=O)Nc2ccc(C(=O)Nc3ccccc3OC)cc2)n1, the activation was 0.24% (inactive). In the case of COc1ccc(-c2noc(CCC(=O)N3CCN(c4cccc(C)c4)CC3)n2)cc1, the activation is reported as -0.7% (inactive). For CCOc1ccc2nc(NCCNC(=O)C(C)(C)C)c(C)cc2c1, the activation was -11.1% (inactive). For COc1cccc(C(=O)OCc2cc(=O)oc3c(C)c(C)ccc23)c1OC, the activation was 1.33% (inactive). With COc1ccc(C)cc1NC(=O)NCc1ccccn1 the activation was -10.4% (inactive). With O=[N+]([O-])c1ccc(C=Nc2ccc(Cl)cc2Cl)s1 the activation was 6.25% (inactive). O=C(Nc1ccccc1-c1nnn(CC(=O)N2CCCc3ccccc32)n1)c1cccc(Cl)c1 was tested, and the activation was 0.94% (inactive). With COc1ccc2sc(-c3ccc(S(C)(=O)=O)cc3)c(C#Cc3cncn3C)c2c1 the activation was -7.99% (inactive). CCCN1C2=C(C(=O)CCC2)C(c2ccc(O)c(Br)c2)C2=C1CCCC2=O was tested, and the activation was -10.1% (inactive). In the case of Cn1cnc([N+](=O)[O-])c1Sc1n[nH]c(N)n1, the activation is reported as 6.6% (inactive). O=C(NCc1ccccn1)Nc1ccc(Cl)cc1 was tested, and the activation was -0.71% (inactive). Cc1nnc(SCC(=O)Nc2ncc3c(n2)CC(C)(C)CC3=O)s1 was tested, and the activation was -5.45% (inactive). For Cc1nn(C)cc1C(=O)NNC(=S)Nc1ccc(Cl)cc1, the activation was -4.7% (inactive). Cc1ccccc1CSCCNC(=O)c1ccc(N(C)S(=O)(=O)c2ccccc2)cc1 was tested, and the activation was -1.26% (inactive). COCCNC(=S)Nc1cc(S(=O)(=O)N2CCOCC2)ccc1N1CCCCC1 was tested, and the activation was -18.3% (inactive). O=C(NCc1cccnc1)Nc1cccc(NC(=O)NCc2cccnc2)c1F was tested, and the activation was 2.89% (inactive). For CC1CCN(C(=S)NC(=O)c2ccccc2Br)CC1, the activation was -4.02% (inactive). In the case of CCOC(=O)CNC(=O)CSc1ccc2nnc(-c3cccnc3)n2n1, the activation is reported as 0.59% (inactive). With CCc1c(C)c2ccc(OC3CCCCC3=O)cc2oc1=O (centres undefined) the activation was 3.96% (inactive). In the case of CC(=O)Oc1ccc2c(C)c(CC(C)O)c(=O)oc2c1 (centres undefined), the activation is reported as 24.1% (active). COc1ccc(CN2[C@@H](CC(=O)O)c3cc(F)ccc3S2(=O)=O)cc1 was tested, and the activation was 3.51% (inactive). In the case of CN(C)c1ccc(C=NCCc2ccc(S(N)(=O)=O)cc2)cc1, the activation is reported as 8.03% (inactive). Cc1ccc(-c2nnc(Nc3ccc(C(=O)N(C)C)cc3)c3ccccc23)cc1S(N)(=O)=O was tested, and the activation was 6.07% (inactive). Cc1cc(-c2nc(C)c(-c3nnc(SCC(=O)Nc4ccccc4)n3C)s2)no1 was tested, and the activation was -5.75% (inactive). COc1ccc2sc(-c3ccc(N(C)C)cc3)c(C#CCO)c2c1 was tested, and the activation was 21.1% (inactive). In the case of CC(C)OCCCNC(=O)CN1C(=O)/C(=C/c2ccccc2F)Oc2ccccc21, the activation is reported as -1.27% (inactive). With CC(=O)c1ccc(NC(=O)C(C)N(C)CC(=O)Nc2ccccc2Cl)cc1 (centres undefined) the activation was -3.65% (inactive).
